Compound activity from PubChem.
Only some compounds are listed: those with a hit (about 1.8% of all), similar ones and a draw of the others.
MIN6 prolif: inducers of beta-cell replication in MIN6 cells; MIN6 cells proliferation, ATPlite luminescence, 48 h; cells starved in 0.2% serum; 100% = growth in 10% serum; proliferation, % at 10 µM; 0.29% of 330,000 active; AID 2380;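 active = compounds whose signal lies at least 3.5 SD above the mean of all wells on their plate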
PPC-1+TRAIL kill: PPC-1 cancer cell killing with TRAIL present; 0.41% of 220,000 active; cell killing (% activity), % at 4 µM or 5 µM; PPC-1 cells + TRAIL, ATPLite viability luminescence; AID 1443;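 active = cell killing above 50% in the first pass at 4 µM, then a duplicate retest at 5 µM averaging 50% or more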
FLuc stim CS: firefly luciferase counter-screen for stimulation assays | P08659 | ATPlite luciferase biochemical, luminescence, 10 min; 0 = ATP-free wells, 1 = DMSO control | activation factor at 10 µM | 200,000 tested, under 10 active;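 active = luciferase activation factor, scaled between plate controls, of at least 2 with compound at 10 µM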
Target sequence (P08659 whole entry, looked up): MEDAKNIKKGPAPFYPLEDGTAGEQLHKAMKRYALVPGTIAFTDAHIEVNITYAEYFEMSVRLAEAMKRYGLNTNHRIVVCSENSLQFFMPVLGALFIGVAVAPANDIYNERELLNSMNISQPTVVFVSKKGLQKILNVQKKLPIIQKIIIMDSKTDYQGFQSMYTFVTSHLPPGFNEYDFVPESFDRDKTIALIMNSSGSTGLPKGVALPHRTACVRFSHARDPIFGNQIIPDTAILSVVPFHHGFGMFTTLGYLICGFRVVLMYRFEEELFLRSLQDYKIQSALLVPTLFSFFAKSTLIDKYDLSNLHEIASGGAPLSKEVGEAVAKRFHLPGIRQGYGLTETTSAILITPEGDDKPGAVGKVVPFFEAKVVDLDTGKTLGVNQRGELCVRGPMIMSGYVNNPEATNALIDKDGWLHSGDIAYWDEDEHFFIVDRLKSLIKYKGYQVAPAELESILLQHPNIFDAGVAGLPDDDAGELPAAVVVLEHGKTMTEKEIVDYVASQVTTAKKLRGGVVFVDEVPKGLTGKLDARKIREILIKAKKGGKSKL
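System: luciferase plus luciferin reagent, cell-free; medium: PBS as buffer for the ATP substrate; dosing: test compounds dosed from 2 mM stocks in 100% DMSO; timing: 10 min post-reagent at room temperature; measured by: luminescence measurement of luciferase light output; evaluation: luciferase activation, seen as luminescence increase over controls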
TRAIL sens C8: sensitizes caspase-8 expressing cells to TRAIL; AID 624354; 1% of 360,000 active; NB7+C8 cells + TRAIL, ATPlite viability luminescence; inhibition (viability loss, TRAIL sensitization), % at 10 µM;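 active = compounds causing at least 50% loss of cell viability in the single-dose screen, relative to plate controls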
iPSC survival up: increases survival of single human iPS cells. survival enhancement, % at 20 µM. 0.044% of 360,000 active. AID 602274. hiPSC single-cell survival, ATPlite luminescence; 100% = ROCK inhibitor wells, 0% = DMSO; in the data active = survival enhancement above about 18%;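 note: cells exposed to compounds for 16 hours before the ATP read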
FLuc inhib CS: Photinus pyralis luciferase inhibition counter-screen | P08659 | ATPLite firefly luciferase biochemical luminescence, 10 min | inhibition, % at 10 µM | 1.5% of 200,000 active;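 active = inhibition above about 50% when tested at 10 µM, limit read from the data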
A number is an active result.

How did CC/C(=N\NC(=O)c1csc(C)c1C)c1cccs1 do in these assays?
MIN6 prolif: inactive; PPC-1+TRAIL kill: inactive; FLuc stim CS: inactive; TRAIL sens C8: 50; iPSC survival up: inactive; FLuc inhib CS: 81

What do the screens show for `COc1ccc(C(=O)N=C2CCC(C#N)=C3c4cc(OC)c(OC)cc4CCN23)cc1`?
MIN6 prolif: 7.2; PPC-1+TRAIL kill: inactive; FLuc stim CS: inactive; TRAIL sens C8: inactive; iPSC survival up: inactive; FLuc inhib CS: inactive

What do the screens show for `O=C(c1ccccc1)n1c(=O)c(F)cn(COCCBr)c1=O`?
MIN6 prolif: inactive; TRAIL sens C8: inactive; iPSC survival up: inactive

Results for CCc1nc2c(OCc3ccc(F)cc3)cccn2c1N(C)C(=O)CC(C)C ?
TRAIL sens C8: inactive; iPSC survival up: inactive

Results for Cc1ccc(-n2ccnc2SCC(=O)c2c(N)n(C3CC3)c(=O)[nH]c2=O)cc1C ?
MIN6 prolif: inactive; TRAIL sens C8: inactive; iPSC survival up: inactive

How did COc1cccc(CNC(=O)c2cccc(NC(=O)C3=C(C)OCCS3)c2)c1 do in these assays?
MIN6 prolif: inactive; TRAIL sens C8: inactive; iPSC survival up: inactive

Results for O=c1[nH]c(/C=C/c2ccccc2Cl)nc2ccccc12 ?
MIN6 prolif: inactive; TRAIL sens C8: 64.1; iPSC survival up: inactive

What do the screens show for `Brc1ccc(-c2nc3ccccc3s2)s1`?
MIN6 prolif: inactive; PPC-1+TRAIL kill: inactive; FLuc stim CS: inactive; TRAIL sens C8: inactive; iPSC survival up: inactive; FLuc inhib CS: 64.5

What do the screens show for `CCOc1ccc(C(=O)Nc2ccc3c(c2)OCCO3)cc1OC`?
MIN6 prolif: inactive; PPC-1+TRAIL kill: inactive; FLuc stim CS: inactive; TRAIL sens C8: inactive; iPSC survival up: inactive; FLuc inhib CS: 60

How did CCN(CC)S(=O)(=O)c1ccc(-c2cn3ccccc3n2)cc1 do in these assays?
TRAIL sens C8: inactive; iPSC survival up: inactive

What do the screens show for `COc1ccccc1NS(=O)(=O)c1cccc(NS(=O)(=O)c2ccc(Cl)c(C(=O)O)c2)c1`?
MIN6 prolif: inactive; TRAIL sens C8: inactive; iPSC survival up: inactive

How did COc1ccc(S(=O)(=O)N2CCOCC2)cc1NC(=O)COC(=O)C1COc2ccccc2O1 (centres undefined) do in these assays?
MIN6 prolif: inactive; PPC-1+TRAIL kill: inactive; FLuc stim CS: inactive; TRAIL sens C8: inactive; iPSC survival up: inactive; FLuc inhib CS: inactive

What do the screens show for `c1ccc2cc(OCc3nc4ccccc4[nH]3)ccc2c1`?
MIN6 prolif: inactive; PPC-1+TRAIL kill: inactive; FLuc stim CS: inactive; TRAIL sens C8: inactive; iPSC survival up: inactive; FLuc inhib CS: 73

What do the screens show for `Cc1ccc(C(=O)Nc2ccc3c(c2)nc2n3CCSC2)cc1`?
MIN6 prolif: inactive; PPC-1+TRAIL kill: inactive; FLuc stim CS: inactive; TRAIL sens C8: inactive; iPSC survival up: inactive; FLuc inhib CS: 62.0

Results for C/C(=N\OC(=O)c1c(-c2c(F)cccc2Cl)noc1C)c1nccs1 ?
MIN6 prolif: inactive; PPC-1+TRAIL kill: inactive; FLuc stim CS: inactive; TRAIL sens C8: inactive; iPSC survival up: inactive; FLuc inhib CS: inactive

Results for O=C1C(=Cc2ccc(F)cc2)Cc2ccccc21 ?
TRAIL sens C8: inactive; iPSC survival up: inactive

What do the screens show for `O=C1CSC(c2cccc([N+](=O)[O-])c2)N1c1c(F)cccc1F` (centres undefined)?
MIN6 prolif: inactive; PPC-1+TRAIL kill: inactive; FLuc stim CS: inactive; TRAIL sens C8: inactive; iPSC survival up: inactive; FLuc inhib CS: inactive

Results for O=C(OCC(=O)c1ccc(Cl)s1)c1ccccn1 ?
MIN6 prolif: inactive; PPC-1+TRAIL kill: inactive; FLuc stim CS: inactive; TRAIL sens C8: inactive; iPSC survival up: inactive; FLuc inhib CS: 57.1

How did CCOc1cc(CNC(C)(C)C)ccc1OCC(=O)Nc1cccc(C(F)(F)F)c1 do in these assays?
MIN6 prolif: inactive; PPC-1+TRAIL kill: inactive; FLuc stim CS: inactive; TRAIL sens C8: inactive; iPSC survival up: inactive; FLuc inhib CS: inactive

How did C=CCN1C(=O)/C(=C/c2ccsc2)SC1=S do in these assays?
MIN6 prolif: inactive; PPC-1+TRAIL kill: inactive; FLuc stim CS: inactive; TRAIL sens C8: inactive; iPSC survival up: inactive; FLuc inhib CS: inactive

What do the screens show for `Fc1cccc2sc(Nc3nc4cc5c(cc4s3)OCCO5)nc12`?
MIN6 prolif: inactive; PPC-1+TRAIL kill: inactive; FLuc stim CS: inactive; TRAIL sens C8: 53; iPSC survival up: inactive; FLuc inhib CS: 79

Results for O=C(/C=C/c1ccccc1)Nc1ccc2c(c1)C(=O)NC2=O ?
MIN6 prolif: inactive; PPC-1+TRAIL kill: inactive; FLuc stim CS: inactive; TRAIL sens C8: 50.0; iPSC survival up: inactive; FLuc inhib CS: inactive

How did CC(C)NC(=S)N/N=C/c1ccc(C(C)(C)C)cc1 do in these assays?
MIN6 prolif: inactive; PPC-1+TRAIL kill: inactive; FLuc stim CS: inactive; TRAIL sens C8: inactive; iPSC survival up: inactive; FLuc inhib CS: inactive

How did CCn1cnc2cc(NC(=O)c3cccs3)ccc21 do in these assays?
MIN6 prolif: inactive; PPC-1+TRAIL kill: inactive; FLuc stim CS: inactive; TRAIL sens C8: inactive; iPSC survival up: inactive; FLuc inhib CS: 51

How did COCCn1c(C)cc(C2=NNC(=Nc3ccccc3F)SC2)c1C do in these assays?
MIN6 prolif: inactive; PPC-1+TRAIL kill: inactive; FLuc stim CS: inactive; TRAIL sens C8: inactive; iPSC survival up: inactive; FLuc inhib CS: 82

How did O=C(NCc1cc(C(F)(F)F)ccc1Cl)c1cccc2c1C(=O)c1ccc(N3CCC(N4CCCCC4)CC3)cc1S2(=O)=O do in these assays?
TRAIL sens C8: 95.5; iPSC survival up: inactive

What do the screens show for `O=C(Nc1cccc(C(F)(F)F)c1)C1Cc2c(-c3ccco3)ccnc2O1` (centres undefined)?
TRAIL sens C8: inactive; iPSC survival up: inactive

What do the screens show for `N/C(=N\OC(=O)c1ccc2ccccc2c1)c1ccccc1Cl`?
MIN6 prolif: inactive; TRAIL sens C8: 93; iPSC survival up: inactive

What do the screens show for `COC(=O)c1cn[nH]c1NC(=S)Nc1ccc(C)cc1Cl`?
MIN6 prolif: inactive; PPC-1+TRAIL kill: inactive; FLuc stim CS: inactive; TRAIL sens C8: inactive; iPSC survival up: inactive; FLuc inhib CS: 54

What do the screens show for `O=C(Cn1ncc(Cl)c(Cl)c1=O)N1CCN(Cc2ccccc2)CC1`?
PPC-1+TRAIL kill: inactive; FLuc stim CS: inactive; TRAIL sens C8: inactive; iPSC survival up: inactive; FLuc inhib CS: inactive

Results for CN(C)c1ccc(/C=C(\C#N)c2ccccn2)cc1 ?
MIN6 prolif: inactive; PPC-1+TRAIL kill: inactive; FLuc stim CS: inactive; TRAIL sens C8: 94; iPSC survival up: inactive; FLuc inhib CS: 97

What do the screens show for `O=C(c1ccccc1F)N1CCN(C(=O)C(c2ccccc2)c2ccccc2)CC1`?
MIN6 prolif: inactive; TRAIL sens C8: inactive; iPSC survival up: inactive

What do the screens show for `O=C(O/N=C1/CCSc2ccccc21)c1ccc(F)cc1`?
MIN6 prolif: inactive; PPC-1+TRAIL kill: inactive; FLuc stim CS: inactive; TRAIL sens C8: inactive; iPSC survival up: inactive; FLuc inhib CS: 88

Results for COc1ccc(-c2[nH]ncc2-c2ccc(Cl)cc2)c(O)c1 ?
MIN6 prolif: inactive; PPC-1+TRAIL kill: inactive; FLuc stim CS: inactive; TRAIL sens C8: inactive; iPSC survival up: inactive; FLuc inhib CS: inactive

What do the screens show for `C#Cc1ccc([C@@H]2C=C(C(=O)Nc3ccccc3)O[C@H](OCC)[C@H]2CCCO)cc1`?
MIN6 prolif: inactive; PPC-1+TRAIL kill: inactive; FLuc stim CS: inactive; TRAIL sens C8: 80; iPSC survival up: inactive; FLuc inhib CS: inactive
